Compound activity (PubChem BioAssay)
Compounds with a hit are over-represented: about 2.7% of the library has one in this group of screens.
DENV2 CPE: DENV2-induced cell death inhibition. DENV2-infected cells, cytopathic effect rescue, plate reader. CPE inhibition, % at 9.99 µM. 350,000 compounds, 1.7% hits. AID 651640; in the data active = CPE inhibition above about 20%, passing the limit was not always enough; inconclusive = no clear call, values can overlap the other calls; tested in BHK-21 cells;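 also: 0% = median of neutral control wells and 100% = median of positive control wells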
SIRT5 inh: inhibitors of human sirtuin-5 desuccinylase; inhibition, % at 15 µM; Purified SirT5, succinyl-peptide AMC, trypsin-coupled fluorescence; 330,000 compounds, 1.1% hits; AID 652115; in the data active = inhibition above about 15%; inconclusive = no clear call, values can overlap the other calls
Target sequence (Q9NXA8 whole entry, looked up): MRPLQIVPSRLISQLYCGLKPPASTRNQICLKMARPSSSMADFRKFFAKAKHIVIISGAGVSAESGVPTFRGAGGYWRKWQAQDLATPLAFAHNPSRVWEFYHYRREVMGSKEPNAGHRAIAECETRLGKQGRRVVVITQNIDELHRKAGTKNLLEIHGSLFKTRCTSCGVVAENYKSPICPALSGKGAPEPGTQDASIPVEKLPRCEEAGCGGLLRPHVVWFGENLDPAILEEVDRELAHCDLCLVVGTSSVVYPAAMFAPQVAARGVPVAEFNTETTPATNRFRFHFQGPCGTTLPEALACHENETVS
MLL AF4-AF9 inh: blocks AF4 peptide binding to human AF9; AlphaScreen, biotin-AF4 peptide binding to FLAG-AF9; P42568; inhibition, % at 10 µM; 350,000 compounds, 0.47% hits; AID 651704;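 active = every replicate reaching a set inhibition limit, whatever the replicate mean, cut at about 25% in these data; inconclusive = mean inhibition reaches that limit but some replicates miss it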;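 also: 0% = plate neutral control median and 100% = total signal loss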
S100A4 MyoIIA: inhibitors of human S100A4 binding to myosin IIA peptide; 360,000 compounds, 0.14% hits; AID 652163; inhibition, % at 10.7 µM; S100A4/TAMRA-MyoIIA peptide fluorescence polarization; P26447;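 active = mean inhibition of at least 70% across replicates, with every replicate also reaching that level; inconclusive = mean inhibition reaches 70% but some replicates fall short; inactive = mean inhibition below 70%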
Target sequence (P26447 whole entry, looked up): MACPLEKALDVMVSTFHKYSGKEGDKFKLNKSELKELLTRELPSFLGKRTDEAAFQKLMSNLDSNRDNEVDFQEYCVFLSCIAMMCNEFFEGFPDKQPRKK
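Material: S100A4 monomer protein / Buffer or medium: 50 mM HEPES pH 7.2, 10 mM CaCl2, 100 mM KCl / Times: 5 min incubation before reading / Benchmarks: neutral control DMSO, positive control TFP / Reagent: labelled myosin peptide probe, 5 nM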
CaV13 ICDI inh: Disruptors of the CACNA1D IQ motif to Ca2+-dependent inactivation inhibitor domain association, primary screening, Förster resonance energy transfer in intact living …; HEK cells, CFP/YFP FRET ICDI-IQ, plate reader, 10 min; percent FRET-ratio fall versus neutral wells; inhibition, % at 12.3 µM; 340,000 compounds, 0.098% hits;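 active = mean replicate inhibition of at least 30% and at least 1% of replicates passing that level; inconclusive = only one of the two criteria is met; inactive = neither criterion is met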;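 also: 0% = median of the neutral control wells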
* marks the source's active call; other numbers are inactive results; ? = inconclusive; nt = not tested or not shown; + = active, no number; ! = a repeat was not active.

SMILES	DENV2 CPE	SIRT5 inh	MLL AF4-AF9 inh	S100A4 MyoIIA	CaV13 ICDI inh
CC1=C(C(=O)N(C(C)C)C(C)C)CC(CC(=O)NCCCN(C)C)C(=O)N1CCC1=CCCCC1 (configuration not stated)	-6	23*	0	-1	-4
COC(=O)c1cc(Cl)cc2c(C)c(C3(O)CCCCC3)[nH]c12	-18	nt	-3	-5	-6
Cc1ccc(S(=O)(=O)Nc2cccc3c2O[C@@H](CN(C)C(=O)Nc2ccc(C(F)(F)F)cc2)[C@H](C)CN([C@@H](C)CO)C3=O)cc1	-3	4	-6	4	nt
C[C@@H]1CN([C@H](C)CO)C(=O)c2cc(C#CC3(O)CCCC3)cnc2O[C@@H]1CN(C)CC1CC1	8	-1	-4	-4	nt
C[C@@H]1CN([C@@H](C)CO)S(=O)(=O)c2ccc(C#Cc3ccncc3)cc2O[C@@H]1CN(C)S(=O)(=O)c1ccc(F)cc1	3	-14	-3	-12	nt
C[C@H](CO)N1C[C@H](C)[C@@H](CN(C)C(=O)NC2CCCCC2)Oc2c(NC(=O)Nc3ccc(C(F)(F)F)cc3)cccc2C1=O	29*!	4	1	-3	-5
CC(C)NC(=O)N1[C@H](CO)[C@H]2c3ccccc3N(C(=O)Nc3ccc(F)cc3)C[C@H]21	27*	-1	0	-3	nt
C[C@@H]1CN([C@@H](C)CO)C(=O)c2cc(NC(=O)Cc3ccccc3)ccc2O[C@@H]1CN(C)CC1CC1	10	-2	3	-1	nt
O=C(c1ccc2c(c1)OCO2)C1CCCN(C(=O)C2CCOCC2)C1 (configuration not stated)	3	-5	5	3	4
CCOC(=O)Cc1csc(N/N=C/c2cccc([N+](=O)[O-])c2)n1	29*	-2	-2	-2	-6
CCNC(=O)N(C)C[C@H]1N[C@@](CC)(C(=O)OC)[C@H]2C(=O)N(Cc3ccccc3)C(=O)[C@@H]12	29*	-3	0	-1	-4
COc1ccc(CNC(=O)c2cc(=O)c3ccc(C)c(C)c3o2)cc1	9	-3	0	-10	-2
C[C@H](CO)N1C[C@H](C)[C@@H](CN(C)S(=O)(=O)c2ccccc2)Oc2c(cccc2N(C)C)C1=O	?	25*	-2	10	-11
Cc1c(Cl)cccc1NC(=O)CC1Oc2ccccc2NC1=O (configuration not stated)	35*	-4	0	-6	-4
C[C@H]1CN([C@@H](C)CO)C(=O)Cc2cc(NC(=O)Cn3cnnn3)ccc2O[C@H]1CN(C)S(=O)(=O)c1cn(C)cn1	11	7	0	10	nt
COc1ccc(S(=O)(=O)N(C)C[C@@H]2Oc3ccc(NC(=O)Nc4ccccc4)cc3CC(=O)N([C@@H](C)CO)C[C@@H]2C)cc1	-6	2	3	-6	nt
C[C@H]1CN([C@@H](C)CO)C(=O)c2cc(NC(=O)Nc3ccc4c(c3)OCO4)ccc2O[C@@H]1CN(C)S(=O)(=O)c1cccs1	1	4	3	4	nt
COc1ccc2c3c([nH]c2c1)[C@@H](CO)N(C(=O)Nc1ccccc1F)CC31CN(C(C)=O)C1	-5	3	2	1	nt
COc1ccc2nc(NN=Cc3cccc(C)n3)cc(C)c2c1	54*	nt	3	-11	-12
Cc1cc(NC(=O)C2CC(=O)N(c3cccc(C)c3C)C2)no1 (configuration not stated)	10	-1	44*	-2	-4
O=C1c2ccccc2C(c2nnnn2Cc2ccccc2)N1Cc1ccc(F)cc1 (configuration not stated)	-6	-2	-3	10	-6
C[C@@H]1CN([C@H](C)CO)S(=O)(=O)c2ccc(-c3cccnc3)cc2O[C@@H]1CN(C)C(=O)CC1CC1	2	3	-10	108*	nt
C[C@@]12C(=O)Nc3ccc(Cl)cc3C(=O)N1[C@H]1c3cc(Cl)ccc3OC[C@@H]1[C@@H]2c1ccccc1	nt	nt	7	2	-6
COc1ccccc1-c1ccc(C2[C@H]3CNC[C@@H]2N3S(=O)(=O)c2ccccc2)cc1 (some centres not stated)	-7	11	-3	-11	nt
C[C@H](CO)N1C[C@H](C)[C@H](CN(C)C(=O)NC2CCCCC2)Oc2ccc(NS(=O)(=O)c3ccc(Cl)cc3)cc2C1=O	2	-5	-1	-38	nt
SMILES	DENV2 CPE	SIRT5 inh	MLL AF4-AF9 inh	S100A4 MyoIIA	CaV13 ICDI inh
Cc1ccc(S(=O)(=O)Nc2cccc3c2O[C@H](CN(C)Cc2ccc(C(=O)O)cc2)[C@H](C)CN([C@H](C)CO)C3=O)cc1	11	0	27*	-2	nt
CC(C)(C)CC(C)(C)N=C1Nc2ccccc2NC12C[C@H]1CCC(=O)N3CC[C@@H](C2)[C@@H]13 (some centres not stated)	-15	3	28*	7	-10
C[C@H](CO)N1C[C@H](C)[C@H](CN(C)Cc2ccc(Cl)c(Cl)c2)OCCCC[C@H](C)Oc2ccc(NC(=O)Nc3ccc(C(F)(F)F)cc3)cc2C1=O	-5	-4	-14	6	nt
COc1ccc(NC(=O)N(C)C[C@H]2Oc3ccc(NC(=O)NC(C)C)cc3C(=O)N([C@H](C)CO)C[C@H]2C)cc1	34*	2	-2	-11	nt
N#C[C@H]1[C@@H](c2ccc(/C=C/c3ccccc3)cc2)[C@@H](CO)N1C(=O)Nc1ccccc1F	1	2	2	-5	nt
Cc1ccc2c(c1)[C@H]1[C@H](CO2)[C@H](c2ccccc2)[C@]2(C)C(=O)Nc3ccc(Cl)cc3C(=O)N12	7	16*	4	-22	-10
O=C(CNC(=O)N1CC(=O)Nc2ccccc21)NCc1ccc(F)cc1	113*	-1	-1	1	-11
COC(=O)c1c2oc(c1C(=O)OC)C(=O)N[C@H](Cc1ccccc1)Cn1cc(nn1)[C@@H](Cc1ccccc1)NC(=O)N[C@@H](CO)CC2	16	2	4	24	nt
CCN1CCN(C(=O)/C(C#N)=C/c2ccc(OC(F)F)cc2)CC1	nt	18*	0	-1	-5
CC1CCCN(C(=O)c2ccc3c(c2)OCO3)C1 (configuration not stated)	-3	-1	2	1	nt
O=C(Cc1ccccn1)c1ccc(Cl)cc1	-12	nt	1	20	-11
CN(C=O)c1ccc(CSc2ccccc2)cc1	9	36*	-2	0	-5
C[C@@H]1CN([C@@H](C)CO)C(=O)c2cccc(NS(=O)(=O)c3cn(C)cn3)c2O[C@H]1CN(C)S(=O)(=O)c1cn(C)cn1	-8	-6	0	3	nt
CCC(=O)Nc1ccc2c(c1)C(=O)N(C)C[C@@H](OC)[C@@H](C)CN(C(C)=O)[C@@H](C)CO2	32*	3	0	13	nt
C[C@@H]1CN([C@H](C)CO)C(=O)c2cc(-c3ccncc3)cnc2O[C@@H]1CN(C)S(=O)(=O)c1ccc(F)cc1	1	-4	-5	18	nt
COCC(=O)Nc1ccc2c(c1)C(=O)N(C)C[C@H](OC)[C@H](C)CN(C(=O)c1ccccc1F)[C@H](C)CO2	3	0	-1	-7	nt
COc1ccc(C(CNc2ncnc3sc(C)c(C)c23)N(C)C)cc1 (configuration not stated)	0	3	5	-3	-2
COCC(=O)Nc1ccc2c(c1)[C@@H]1C[C@H](CC(=O)N(C)C)O[C@@H](CO)[C@@H]1O2	30*	-3	-2	-10	nt
C[C@@H]1CN([C@@H](C)CO)S(=O)(=O)c2ccc(C#CC(C)(C)O)cc2O[C@@H]1CN(C)C(=O)C1CCCCC1	21*	0	1	11	nt
